# Assay results reported in ChEMBL document CHEMBL1151448, “Comparative antianaerobic activities of doripenem determined by MIC and time-kill analysis” (2008).
# Calls of active or inactive are those of the source. No cut-off for these calls is given here.
# Tests used:
# [1] = system: Paeniclostridium sordellii; assay: Antimicrobial activity against Clostridium sordellii isolated from intra-abdominal infection and pelvic inflammatory disease patients after 48 hrs by agar dilution method; format: functional; settings: Paraclostridium sordellii
# Method in brief: (§1)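 CLSI agar dilution on brucella blood agar supplemented with laked sheep blood, hemin and vitamin K. Inocula of about 1 × 10^5 CFU/spot were applied by Steers replicator, and plates were incubated 48 h at 35°C in an anaerobic glove box. MIC was the concentration giving marked growth reduction versus the anaerobic control plate. QC strains were included each run, and β-lactamase was detected by Cefinase disk.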
# Clostridioides difficile [2] = assay: Antimicrobial activity against Clostridium difficile isolated from intra-abdominal infection and pelvic inflammatory disease patients after 48 hrs by agar dilution method; format: functional; method in brief: as §1
# Fusobacterium varium = assay: Antimicrobial activity against Fusobacterium varium isolated from intra-abdominal infection and pelvic inflammatory disease patients after 48 hrs by agar dilution method; format: functional; method in brief: as §1
# Prevotella intermedia [3] = assay: Antimicrobial activity against beta lactamase-positive Prevotella intermedia isolated from intra-abdominal infection and pelvic inflammatory disease patients after 48 hrs by agar dilution method; format: functional; method in brief: as §1
# [Clostridium] innocuum = Antimicrobial activity against Clostridium innocuum isolated from intra-abdominal infection and pelvic inflammatory disease patients after 48 hrs by agar dilution method; format: functional; method in brief: as §1
# Bacteroides fragilis = assay: Bactericidal activity against beta lactamase-positive Bacteroides fragilis isolated from intra-abdominal infection and pelvic inflammatory disease patients assessed as bacterial killing at MIC after 24 hrs by time kill analysis; format: functional
# Method in brief: (§2)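 Macrodilution time-kill in prereduced brucella broth with 5% laked horse blood, hemin 5 μg/ml and vitamin K1 1 μg/ml, at final inoculum 10^6–10^7 CFU/ml. […] Viable counts were taken at 6, 12, 24 and 48 h on plates incubated 48 h anaerobically. 99.9% kill was taken as bactericidal.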
# Porphyromonas levii = assay: Antimicrobial activity against Porphyromonas levii isolated from intra-abdominal infection and pelvic inflammatory disease patients after 48 hrs by agar dilution method; format: functional; method in brief: as §1
# Prevotella disiens = assay: Antimicrobial activity against beta lactamase-positive Prevotella disiens isolated from intra-abdominal infection and pelvic inflammatory disease patients after 48 hrs by agar dilution method; format: functional; method in brief: as §1
# Finegoldia magna [4] = assay: Bactericidal activity against beta lactamase-positive Finegoldia magna isolated from intra-abdominal infection and pelvic inflammatory disease patients assessed as bacterial killing at 2 times MIC after 48 hrs by time kill analysis; format: functional
# Method in brief: (§3)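 Anaerobic macrodilution time-kill. Inoculum from brucella blood plates, prepared and diluted in prereduced brucella broth inside the anaerobe chamber. Final 10^6 to 10^7 CFU/ml in prereduced brucella broth with 5% laked horse blood cells, 5 μg/ml hemin and 1 μg/ml vitamin K1. […] Shaken at 35°C for 48 h. Viable counts taken at 6, 12, 24 and 48 h. 99.9% kill taken as bactericidal.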
# Anaerococcus tetradius = assay: Antimicrobial activity against Anaerococcus tetradius isolated from intra-abdominal infection and pelvic inflammatory disease patients after 48 hrs by agar dilution method; format: functional; method in brief: as §1
# [5] = system: Paraclostridium bifermentans; assay: Antimicrobial activity against Clostridium bifermentans isolated from intra-abdominal infection and pelvic inflammatory disease patients after 48 hrs by agar dilution method; format: functional; method in brief: as §1
# [6] = system: Bacteroides thetaiotaomicron; assay: Bactericidal activity against beta lactamase-positive Bacteroides thetaiotaomicron isolated from intra-abdominal infection and pelvic inflammatory disease patients assessed as bacterial killing at 2 times MIC after 48 hrs by time kill analysis; format: functional; method in brief: as §2
# Prevotella intermedia [7] = assay: Bactericidal activity against beta lactamase-positive Prevotella intermedia isolated from intra-abdominal infection and pelvic inflammatory disease patients assessed as bacterial killing at 2 times MIC after 48 hrs by time kill analysis; format: functional; method in brief: as §3
# Clostridioides difficile [8] = assay: Antimicrobial activity against Clostridium difficile isolated from intra-abdominal infection and pelvic inflammatory disease patients after 48 hrs by time kill analysis; format: functional
# Method in brief: (§4)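 Macrodilution in prereduced brucella broth with 5% laked horse blood cells, 5 μg/ml hemin and 1 μg/ml vitamin K1. Final inoculum 10^6 to 10^7 CFU/ml, prepared inside the anaerobe chamber. Vials incubated 48 h at 35°C in a shaking water bath. MIC read by inspecting the time-kill tubes, alongside an antibiotic-free growth control.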
# Thomasclavelia ramosa = assay: Antimicrobial activity against Clostridium ramosum isolated from intra-abdominal infection and pelvic inflammatory disease patients after 48 hrs by agar dilution method; format: functional; method in brief: as §1
# [9] = system: Bacteroides thetaiotaomicron; assay: Bactericidal activity against beta lactamase-positive Bacteroides thetaiotaomicron isolated from intra-abdominal infection and pelvic inflammatory disease patients assessed as bacterial killing at MIC after 24 hrs by time kill analysis; format: functional; method in brief: as §2
# [10] = system: Peptoniphilus asaccharolyticus; assay: Antimicrobial activity against Peptoniphilus asaccharolyticus isolated from intra-abdominal infection and pelvic inflammatory disease patients after 48 hrs by agar dilution method; format: functional; method in brief: as §1
# Prevotella nigrescens = assay: Antimicrobial activity against beta lactamase-positive Prevotella nigrescens isolated from intra-abdominal infection and pelvic inflammatory disease patients after 48 hrs by agar dilution method; format: functional; method in brief: as §1
# Parvimonas micra = assay: Antimicrobial activity against Micromonas micros isolated from intra-abdominal infection and pelvic inflammatory disease patients after 48 hrs by agar dilution method; format: functional; method in brief: as §1
# Clostridium perfringens [11] = assay: Bactericidal activity against Clostridium perfringens isolated from intra-abdominal infection and pelvic inflammatory disease patients assessed as bacterial killing at MIC after 24 hrs by time kill analysis; format: functional
# Method in brief: (§5)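 Time-kill in prereduced brucella broth with 5% laked horse blood cells, hemin and vitamin K1. […] Viable counts taken at 6, 12, 24 and 48 h, plates incubated 48 h anaerobically. Kill scored as 90%, 99% or 99.9%; 99.9% defines bactericidal.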
# Clostridioides difficile [12] = assay: Bactericidal activity against Clostridium difficile isolated from intra-abdominal infection and pelvic inflammatory disease patients assessed as 99.9% bacterial killing at 2 times MIC after 48 hrs by time kill analysis; format: functional, organism-based; method in brief: as §2
# Clostridium perfringens [13] = assay: Bactericidal activity against Clostridium perfringens isolated from intra-abdominal infection and pelvic inflammatory disease patients assessed as bacterial killing at 2 times MIC after 48 hrs by time kill analysis; format: functional; method in brief: as §5
# Finegoldia magna [14] = assay: Bactericidal activity against beta lactamase-positive Finegoldia magna isolated from intra-abdominal infection and pelvic inflammatory disease patients assessed as bacterial killing at MIC after 24 hrs by time kill analysis; format: functional; method in brief: as §3
# Clostridium perfringens [15] = assay: Antimicrobial activity against Clostridium perfringens isolated from intra-abdominal infection and pelvic inflammatory disease patients after 48 hrs by time kill analysis; format: functional; method in brief: as §4
# [16] = system: Bacteroides thetaiotaomicron; assay: Antimicrobial activity against beta lactamase-positive Bacteroides thetaiotaomicron isolated from intra-abdominal infection and pelvic inflammatory disease patients after 48 hrs by agar dilution method; format: functional; method in brief: as §1
# [17] = system: Parabacteroides distasonis; assay: Antimicrobial activity against beta lactamase-positive Bacteroides distasonis isolated from intra-abdominal infection and pelvic inflammatory disease patients after 48 hrs by agar dilution method; format: functional; method in brief: as §1
# Anaerococcus prevotii = assay: Antimicrobial activity against Anaerococcus prevotii isolated from intra-abdominal infection and pelvic inflammatory disease patients after 48 hrs by agar dilution method; format: functional; method in brief: as §1
# Finegoldia magna [18] = assay: Antimicrobial activity against Finegoldia magna isolated from intra-abdominal infection and pelvic inflammatory disease patients after 48 hrs by agar dilution method; format: functional; method in brief: as §1
# Prevotella intermedia [19] = assay: Bactericidal activity against beta lactamase-positive Prevotella intermedia isolated from intra-abdominal infection and pelvic inflammatory disease patients assessed as bacterial killing at MIC after 24 hrs by time kill analysis; format: functional; method in brief: as §3
smiles,measurement,setting,value
C[C@@H](O)[C@H]1C(=O)N2C(C(=O)O)=C(S[C@@H]3CN[C@H](C(=O)N(C)C)C3)[C@H](C)[C@H]12 [MEROPENEM],MIC,[1],0.06 µg/mL
same,MIC50,Clostridioides difficile [2],2 µg/mL
same,MIC90,Clostridioides difficile [2],4 µg/mL
same,MIC50,Fusobacterium varium,0.125 µg/mL
same,MIC90,Fusobacterium varium,0.25 µg/mL
same,MIC50,Prevotella intermedia [3],0.03 µg/mL
same,MIC90,Prevotella intermedia [3],0.125 µg/mL
same,MIC50,[Clostridium] innocuum,2 µg/mL
same,Activity,Bacteroides fragilis,90%
same,MIC,Porphyromonas levii,≤ 0.016 µg/mL
same,MIC,Prevotella disiens,0.03 µg/mL
same,MIC50,Prevotella disiens,0.03 µg/mL
same,MIC90,Prevotella disiens,0.125 µg/mL
same,Activity,Finegoldia magna [4],99%
same,MIC,Anaerococcus tetradius,0.03 µg/mL
same,MIC50,Anaerococcus tetradius,0.03 µg/mL
same,MIC,[5],0.125 µg/mL
same,Activity,[6],99%
same,Activity,Prevotella intermedia [7],99%
same,MIC,Clostridioides difficile [8],1 µg/mL
same,MIC50,Thomasclavelia ramosa,1 µg/mL
same,Activity,[9],90%
same,MIC,[10],≤ 0.016 µg/mL
same,MIC50,[10],≤ 0.016 µg/mL
same,MIC90,[10],0.03 µg/mL
same,MIC50,Prevotella nigrescens,0.03 µg/mL
same,MIC90,Prevotella nigrescens,0.06 µg/mL
same,MIC,Parvimonas micra,0.03 µg/mL
same,MIC50,Parvimonas micra,0.03 µg/mL
same,MIC90,Parvimonas micra,0.25 µg/mL
same,Activity,Clostridium perfringens [11],90%
same,Activity,Clostridioides difficile [12],inactive
same,Activity,Clostridium perfringens [13],99%
same,Activity,Finegoldia magna [14],90%
same,MIC,Clostridium perfringens [15],0.03 µg/mL
same,MIC50,[16],0.25 µg/mL
same,MIC90,[16],0.5 µg/mL
same,MIC,[17],0.125 µg/mL
same,MIC50,[17],0.125 µg/mL
same,MIC90,[17],0.5 µg/mL
same,MIC,Anaerococcus prevotii,≤ 0.016 µg/mL
same,MIC,Finegoldia magna [18],0.06 µg/mL
same,MIC50,Finegoldia magna [18],0.06 µg/mL
same,MIC90,Finegoldia magna [18],0.125 µg/mL
same,Activity,Prevotella intermedia [19],90%
C[C@@H](O)[C@H]1C(=O)N2C(C(=O)O)=C(SCCNC=N)C[C@H]12 [IMIPENEM ANHYDROUS],MIC,[1],0.125 µg/mL
same,MIC50,Clostridioides difficile [2],8 µg/mL
same,MIC90,Clostridioides difficile [2],8 µg/mL
same,MIC50,Fusobacterium varium,1 µg/mL
same,MIC90,Fusobacterium varium,1 µg/mL
same,MIC50,Prevotella intermedia [3],0.03 µg/mL
same,MIC90,Prevotella intermedia [3],0.125 µg/mL
same,MIC,[Clostridium] innocuum,1 µg/mL
same,MIC50,[Clostridium] innocuum,1 µg/mL
same,Activity,Bacteroides fragilis,90%
same,MIC,Porphyromonas levii,≤ 0.016 µg/mL
same,MIC,Prevotella disiens,0.03 µg/mL
same,MIC50,Prevotella disiens,0.03 µg/mL
same,MIC90,Prevotella disiens,0.125 µg/mL
same,Activity,Finegoldia magna [4],99%
same,MIC50,Anaerococcus tetradius,0.03 µg/mL
same,MIC,[5],0.25 µg/mL
same,Activity,[6],99%
same,Activity,Prevotella intermedia [7],99%
same,MIC,Clostridioides difficile [8],4 µg/mL
same,MIC,Thomasclavelia ramosa,0.25 µg/mL
same,MIC50,Thomasclavelia ramosa,0.25 µg/mL
same,Activity,[9],90%
same,MIC,[10],≤ 0.016 µg/mL
same,MIC50,[10],≤ 0.016 µg/mL
same,MIC90,[10],0.03 µg/mL
same,MIC50,Prevotella nigrescens,0.03 µg/mL
same,MIC90,Prevotella nigrescens,0.03 µg/mL
same,MIC,Parvimonas micra,0.03 µg/mL
same,MIC50,Parvimonas micra,0.03 µg/mL
same,MIC90,Parvimonas micra,0.06 µg/mL
same,Activity,Clostridium perfringens [11],90%
same,Activity,Clostridioides difficile [12],inactive
same,Activity,Clostridium perfringens [13],99%
same,Activity,Finegoldia magna [14],90%
same,MIC,Clostridium perfringens [15],0.06 µg/mL
same,MIC,[16],0.25 µg/mL
same,MIC50,[16],0.25 µg/mL
same,MIC90,[16],0.5 µg/mL
same,MIC50,[17],0.5 µg/mL
same,MIC90,[17],1 µg/mL
same,MIC,Anaerococcus prevotii,≤ 0.016 µg/mL
same,MIC50,Finegoldia magna [18],0.06 µg/mL
same,MIC90,Finegoldia magna [18],0.06 µg/mL
same,Activity,Prevotella intermedia [19],90%
